Key:
[1] = Inhibition of specific binding of [125I]angiotensin II (0.2 nM) to angiotensin II receptor in bovine adrenal cortex; format: tissue-based, Bos taurus
[2] = target: T1, Angiotensin II receptor (Rattus norvegicus) (UniProt P29089+P25095+P35351); experiment: Percent inhibition of angiotensin II (0.1 ug/kg iv) -induced pressor response 3h after administration of test compounds (1 mg/kg po) in conscious male Sprague-Dawley rats; format: functional, organism-based
How it was run: (§1)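 Conscious male Sprague-Dawley rats were given the test compound at 1 mg/kg orally. They were then challenged with AII at 0.1 μg/kg iv. The AII-induced pressor response was measured 3 and 7 h after dosing and expressed as percent inhibition.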

Rattus norvegicus [3] = experiment: Percent inhibition of AII-induced pressor response 7 hr after administration of test compounds (1 mg/kg po) in conscious male Sprague-Dawley rats.
[4] = Bioavailability; format: ADME, organism-based; details: eutheria, in vivo; read-out: BA
[5] = pka value was determined; format: physicochemical
How it was run: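 pKa of the acidic group was estimated from the corresponding methyl ester. Titration was potentiometric with standardized 0.1 N NaOH in DMSO–H2O (2:3) at 26 °C.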

[6] = target: T1, Angiotensin II receptor (Rattus norvegicus); experiment: Percent inhibition of angiotensin II (0.1 ug/kg iv) -induced pressor response 7 hr after administration of test compounds (1 mg/kg po) in conscious male Sprague-Dawley rats; format: functional, organism-based; how it was run: as §1
Rattus norvegicus [7] = experiment: Percent inhibition of AII (0.1 ug/kg iv) -induced pressor response at 7 hr after administration of test compounds (0.1 mg/kg po) in conscious male Sprague-Dawley rats.; format: functional; details: in the assay text read “3 hr” for “7 hr”
How it was run: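 In conscious male Sprague-Dawley rats, the oral test dose was 0.1 mg/kg. The pressor response to an AII challenge (0.1 μg/kg iv) was recorded after dosing, and percent inhibition was calculated.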

[8] = Partition coefficient (logP); format: physicochemical; details: octanol/water
Rattus norvegicus [9] = experiment: Percent inhibition of AII (0.1 ug/kg iv) -induced pressor response at 3 hr after administration of test compounds (0.1 mg/kg po) in conscious male Sprague-Dawley rats.
Rattus norvegicus [10] = experiment: Percent inhibition of AII ([…]) -induced pressor response 7 hr after administration of test compounds (1 mg/kg po) in conscious male Sprague-Dawley rats.; format: functional

## CCCCc1nc2cccc(C(=O)O)c2n1Cc1ccc(-c2ccccc2-c2nn[nH]n2)cc1
[1]
  IC50: 550 nM

## CCCCc1nc2cccc(C(=O)OC)c2n1Cc1ccc(-c2ccccc2C2=NOS(=O)N2)cc1 (stereo unspecified)
[2]
  inhibition: 63%
[1]
  IC50: > 1000 nM
Rattus norvegicus [3]
  Inhibition: 22%

## CCOc1nc2cccc(C(=O)O)c2n1Cc1ccc(-c2ccccc2-c2nnn[nH]2)cc1
[4]
  bioavailability: 5%
[5]
  pKa: 5.3
[1]
  IC50: 110 nM

## CCCSc1nc2cccc(C(=O)O)c2n1Cc1ccc(-c2ccccc2-c2nsc(O)n2)cc1
[2]
  inhibition: 100%
[6]
  inhibition: 100%
[1]
  IC50: > 1000 nM

## CCOc1nc2cccc(C(=O)O)c2n1Cc1ccc(-c2ccccc2-c2nsc(O)n2)cc1
[4]
  bioavailability: 51%
[2]
  inhibition: 100%
Rattus norvegicus [7]
  Inhibition: 100%
[5]
  pKa: 6.6
[1]
  IC50: 250 nM
[8]
  logP: 1.58

## CCSc1nc2cccc(C(=O)O)c2n1Cc1ccc(-c2ccccc2-c2noc(S)n2)cc1
[2]
  inhibition: 100%
[6]
  inhibition: 100%
[1]
  IC50: 690 nM

## CSc1nc2cccc(C(=O)O)c2n1Cc1ccc(-c2ccccc2-c2nsc(O)n2)cc1
[2]
  inhibition: 100%
[6]
  inhibition: 100%
[1]
  IC50: 500 nM

## CCc1nc2cccc(C(=O)O)c2n1Cc1ccc(-c2ccccc2-c2noc(S)n2)cc1
[2]
  inhibition: 91%
[6]
  inhibition: 89%
[1]
  IC50: 340 nM

## CCOc1nc2cccc(C(=O)OC)c2n1Cc1ccc(-c2ccccc2-c2noc(O)n2)cc1
[2]
  inhibition: 100%
[6]
  inhibition: 100%
[1]
  IC50: 440 nM

## CCCCc1nc2cccc(C(=O)OC)c2n1Cc1ccc(-c2ccccc2-c2nn[nH]n2)cc1
[1]
  IC50: 320 nM

## Cc1nc2cccc(C(=O)O)c2n1Cc1ccc(-c2ccccc2-c2nsc(O)n2)cc1
[2]
  inhibition: 80%
[6]
  inhibition: 71%
[1]
  IC50: 970 nM

## CCOc1nc2cccc(C(=O)OC)c2n1Cc1ccc(-c2ccccc2-c2noc(S)n2)cc1
[2]
  inhibition: 83%
[6]
  inhibition: 93%
[1]
  IC50: > 1000 nM

## CCCCc1nc2cccc(C(=O)O)c2n1Cc1ccc(-c2ccccc2-c2noc(S)n2)cc1
[2]
  inhibition: 82%
Rattus norvegicus [7]
  Inhibition: 19%
[1]
  IC50: 760 nM

## CCCc1nc2cccc(C(=O)O)c2n1Cc1ccc(-c2ccccc2-c2noc(S)n2)cc1
[2]
  inhibition: 96%
[6]
  inhibition: 94%
[1]
  IC50: 390 nM

## CCCSc1nc2cccc(C(=O)O)c2n1Cc1ccc(-c2ccccc2-c2noc(S)n2)cc1
[2]
  inhibition: 100%
[6]
  inhibition: 100%
[1]
  IC50: > 1000 nM

## CCCOc1nc2cccc(C(=O)O)c2n1Cc1ccc(-c2ccccc2-c2nsc(O)n2)cc1
[2]
  inhibition: 83%
[6]
  inhibition: 100%
[1]
  IC50: 920 nM

## CCCCc1nc2cccc(C(=O)OC)c2n1Cc1ccc(-c2ccccc2-c2noc(O)n2)cc1
[1]
  IC50: 900 nM

## CCCCc1nc2cccc(C(=O)O)c2n1Cc1ccc(-c2ccccc2-c2nsc(O)n2)cc1
[2]
  inhibition: 92%
Rattus norvegicus [7]
  Inhibition: 19%
[1]
  IC50: 720 nM

## CCOc1nc2cccc(C(=O)O)c2n1Cc1ccc(-c2ccccc2-c2noc(=O)[nH]2)cc1 [AZILSARTAN]
[4]
  bioavailability: 20%
[2]
  inhibition: 100%
[5]
  pKa: 6.1
[1]
  IC50: 420 nM
Rattus norvegicus [9]
  Inhibition: 75%

## COc1nc2cccc(C(=O)O)c2n1Cc1ccc(-c2ccccc2-c2nsc(O)n2)cc1
[2]
  inhibition: 88%
[6]
  inhibition: 91%

## CCCc1nc2cccc(C(=O)O)c2n1Cc1ccc(-c2ccccc2-c2nsc(O)n2)cc1
[2]
  inhibition: 100%
[6]
  inhibition: 100%
[1]
  IC50: 360 nM

## CCCCc1nc2cccc(C(=O)OC)c2n1Cc1ccc(-c2ccccc2-c2nsc(O)n2)cc1
[2]
  inhibition: 87%
Rattus norvegicus [7]
  Inhibition: 10%
[1]
  IC50: > 1000 nM

## CCCCc1nc2cccc(C(=O)OC)c2n1Cc1ccc(-c2ccccc2-c2noc(S)n2)cc1
[2]
  inhibition: 84%
[1]
  IC50: > 1000 nM
Rattus norvegicus [9]
  Inhibition: 7%

## CCCCc1nc2cccc(C(=O)O)c2n1Cc1ccc(-c2ccccc2-c2noc(O)n2)cc1
[2]
  inhibition: 68%
[6]
  inhibition: 64%
[1]
  IC50: 620 nM

## CCOc1nc2cccc(C(=O)OC)c2n1Cc1ccc(-c2ccccc2-c2nn[nH]n2)cc1
[1]
  IC50: 66 nM

## CCNc1nc2cccc(C(=O)O)c2n1Cc1ccc(-c2ccccc2-c2nsc(O)n2)cc1
[2]
  inhibition: 70%
[6]
  inhibition: 71%
[1]
  IC50: 130 nM

## CCCCc1nc(Cl)c(CO)n1Cc1ccc(-c2ccccc2-c2nnn[nH]2)cc1 [LOSARTAN]
[1]
  IC50: 150 nM

## CCSc1nc2cccc(C(=O)O)c2n1Cc1ccc(-c2ccccc2-c2nsc(O)n2)cc1
[2]
  inhibition: 100%
[6]
  inhibition: 100%
[1]
  IC50: 470 nM

## CCOc1nc2cccc(C(=O)OC)c2n1Cc1ccc(-c2ccccc2C2=NOS(=O)N2)cc1 (stereo unspecified)
[2]
  inhibition: 35%
[1]
  IC50: 460 nM
Rattus norvegicus [10]
  Inhibition: 29%

## CNc1nc2cccc(C(=O)O)c2n1Cc1ccc(-c2ccccc2-c2nsc(O)n2)cc1
[2]
  inhibition: 32%
[6]
  inhibition: 29%
[1]
  IC50: 540 nM

## Cc1nc2cccc(C(=O)O)c2n1Cc1ccc(-c2ccccc2-c2noc(S)n2)cc1
[2]
  inhibition: 57%
[6]
  inhibition: 50%
[1]
  IC50: > 1000 nM

## CSc1nc2cccc(C(=O)O)c2n1Cc1ccc(-c2ccccc2-c2noc(S)n2)cc1
[2]
  inhibition: 100%
[6]
  inhibition: 91%
[1]
  IC50: 1000 nM

## CCc1nc2cccc(C(=O)O)c2n1Cc1ccc(-c2ccccc2-c2nsc(O)n2)cc1
[2]
  inhibition: 100%
[6]
  inhibition: 100%
[1]
  IC50: 69 nM

## CCOc1nc2cccc(C(=O)OC)c2n1Cc1ccc(-c2ccccc2-c2nsc(O)n2)cc1
[2]
  inhibition: 100%
[6]
  inhibition: 100%
[1]
  IC50: 750 nM

From ChEMBL document CHEMBL1129462, “Synthesis and angiotensin II receptor antagonistic activities of benzimidazole derivatives bearing acidic heterocycles as novel tetrazole bioisosteres” (J Med Chem, 1996)
